The source of these data is ChEMBL document CHEMBL1909523, “2,6-Bis-arylmethyloxy-5-hydroxychromones with antiviral activity against both hepatitis C virus (HCV) and SARS-associated coronavirus (SCV)” (Eur J Med Chem, 2011).

Series [1] concerns Hepatitis C virus. As to the kind of experiment: Inhibition of HCV genotype 1b NS5B cdelta21 RNA polymerase using [alpha32p]GTP after 30 mins by microbeta scintillation counting. The following applies: Hepatitis C virus subtype 1b.
The next series concerns HS27. As to the kind of experiment: Cytotoxicity against human HS27 cells after 24 hrs by MTT assay. The series is classed as cell-based. The following applies: hs27, 24 h. Summed up: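 Normal human fibroblast HS27 cells, 5 × 10^3/well in DMEM, grown 1 day (37 °C, 5% CO2), then given compounds at 0.1, 0.5, 1, 5, 10 and 50 µM (from DMSO) for 24 h; MTT viability read-out; triplicates, repeated three times. Value is the concentration reducing proliferation by 50%.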
For orientation: Tetrazolium assays rely on reduction of a dye to a coloured formazan, in cell work by metabolically active cells.

A short description of series [2]: Inhibition of NTPase activity of SCV NTPase/helicase after 5 mins by FRET assay. Also noted: species or system Severe acute respiratory syndrome-related coronavirus.
Series [3] is described as follows: Inhibition of helicase activity of SCV NTPase/helicase assessed as inhibition of ds-DNA unwinding after 5 mins by FRET assay. Also noted: species or system Severe acute respiratory syndrome-related coronavirus. Summed up:
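FRET unwinding: helicase solution (150 nM, 20 mM HEPES pH 7.4) preincubated 5 min at rt with compound. Started with 5× mix (5 mM MgCl2, 45 mM ATP, 25 mM DTT, 100 nM substrate): 25-bp TAMRA/fluorescein dsDNA with 20-dT 5′ overhang. Run 2 min at 37 °C, stopped with EDTA plus unlabelled trap oligomer; ex 485/em 535 nm. Value is 50% inhibition concentration.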

Series [4] concerns Hepatitis C virus. In words: Antiviral activity against HCV genotype 1 infected in human Huh7 cells assessed as reduction of viral replication after 4 days by luciferase reporter gene assay. In kind it is functional, organism-based, Hepacivirus hominis. The following applies: genotype 1, Huh-7, 96 h. Summed up:
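Subgenomic genotype 1 replicon (luc-ubi-neo) Huh-5-2 cells, 5 × 10^3/well, in DMEM with 500 µg/mL G418 for 24 h at 37 °C, 5% CO2; medium refreshed with G418, compounds added from DMSO stock; 4 days at 37 °C; luciferase read-out. Value is the concentration inhibiting HCV RNA replication by 50%.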
(Reporter assays use an easily measured gene product as a stand-in for the process of interest.)

By pIC50 is commonly meant the negative decadic logarithm of the IC50, by convention in mol/L. Usually pEC50 stands for the negative decadic logarithm of the EC50, by convention in mol/L.

pEC50, pIC50: −log10 of the molar value. Activity calls are given as the source filed them. The rule behind the calls is not given here. Where only a bound is given, the exact number is not on record here.

For `O=c1cc(OCc2cccc(Cl)c2)oc2ccc(OCc3cccc(Cl)c3)c(O)c12`, the inhibition result in the series on Hepatitis C virus [1] is “inactive”. The molecule also displayed an Activity in the series with HS27 above 50 µM. The pIC50 in series [2] was 5.00; in series [3], 4.40. Besides, the pEC50 in the series with Hepatitis C virus [4] was 4.77.
In the same order, the values of `N#Cc1cccc(COc2cc(=O)c3c(O)c(OCc4cccc(Cl)c4)ccc3o2)c1` are “inactive”, above 50 µM, 4.43, below 4.30 and 4.77.
On to `O=c1cc(OCc2ccccc2)oc2ccc(OCc3cccc(Cl)c3)c(O)c12`, for which, in the series with Hepatitis C virus [1], the inhibition result was “inactive”. Further, in the series on HS27, the Activity is above 50 µM. Besides, the pIC50 in series [2] and in series [3] was below 4.30 each time. Further, the pEC50 in the series on Hepatitis C virus [4] was below 4.30.
`N#Cc1cccc(COc2cc(O)c3c(=O)c(O)c(-c4ccccc4)oc3c2)c1` came in with an Activity in the series on HS27 above 50 µM. For the same molecule, the pIC50 in series [2] and in series [3] was below 4.30 throughout.
Consider `O=c1c(OCc2cccc([N+](=O)[O-])c2)c(-c2ccccc2)oc2cc(O)cc(O)c12`, for which the Activity with HS27 was above 50 µM. In addition, the pIC50 in series [2] and in series [3] was below 4.30 in each case.
On to `O=c1cc(OCc2cccc(I)c2)oc2ccc(OCc3cccc(Cl)c3)c(O)c12`, for which the inhibition result in the series with Hepatitis C virus [1] was “inactive”. The molecule also showed an Activity in the series with HS27 above 50 µM. In addition, the pIC50 in series [2] is 5.40; in series [3], 4.96. Moreover, the pEC50 with Hepatitis C virus [4] is 5.40.
As to `O=c1cc(OCc2ccc(I)cc2)oc2ccc(OCc3cccc(Cl)c3)c(O)c12`, the inhibition entry in the series with Hepatitis C virus [1] is “inactive”. Besides, the Activity in the series on HS27 is above 50 µM. Moreover, the pIC50 was 4.64 in series [2] and 4.51 in series [3]. The pEC50 in the series with Hepatitis C virus [4] is 5.52.
For `O=C(O)/C(O)=C/C(=O)c1cccc(NCc2ccc(Cl)cc2)c1`, the Activity in the series with HS27 is above 50 µM. The same molecule had a pIC50 in series [2] below 4.30. Further, the pEC50 in the series on Hepatitis C virus [4] was 6.10.
As to `O=c1cc(OCc2cc(Cl)cc(Cl)c2)oc2ccc(OCc3cccc(Cl)c3)c(O)c12`, the inhibition entry with Hepatitis C virus [1] is “inactive”. In the series with HS27, this molecule returned an Activity above 50 µM. For the same molecule, the pIC50 in series [2] and in series [3] was below 4.30 in each case. For the same molecule, in the series with Hepatitis C virus [4], the pEC50 was 6.00.
As for `O=c1cc(OCc2ccc(Cl)cc2)oc2ccc(OCc3cccc(Cl)c3)c(O)c12`, the inhibition entry in the series on Hepatitis C virus [1] is “inactive”. This molecule came in with an Activity in the series with HS27 above 50 µM. In addition, the pIC50 is 4.55 in series [2] and 4.28 in series [3]. For the same molecule, in the series with Hepatitis C virus [4], the pEC50 was 4.62.
